Assay outcomes as filed in PubChem.
Compounds with a hit are over-represented: about 1.9% of the library has one in this group of screens.
b-catenin transl = modulators of beta-catenin nuclear translocation; nuclear translocation activity, % at 5 µM; AID 1665; actives 0.3% (n = 190,000); HeLa beta-catenin nuclear translocation, immunofluorescence imaging;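 active = nuclear translocation activity above 50% at 5 µM, with a well cell count of 50 or more; inconclusive = wells under 50 cells across six images, flagged as toxic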;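 note: per-cell ratio of nuclear to cytoplasmic median beta-catenin stain intensity; plate controls were DMSO negative control for no effect and GSK-3 inhibitor IX positive control for full effect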
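Technique: fluorescence imaging of beta-catenin antibody stain plus DAPI / Material: human HeLa cell line / Incubation: compound treatment 24 h, 37°C, 5% CO2 / Read-out basis: % activation of per-cell nuclear versus cytoplasmic median beta-catenin signal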
Insulin prom up = MIN6 insulin promoter up-regulation | MIN6 insulin promoter-GFP reporter, high-content imaging; active compounds read high | z-score at 5 µM | actives 0.3% (n = 190,000) | AID 1625;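 active = z-score above 3 at 5 µM with at least 500 cells counted in the well; inconclusive = wells under 500 cells, flagged as cytotoxic or low count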
Autophagy HCS = autophagy modulation, high-content screen; AID 463193; calls only at 10 µM (by protocol); MEF GFP-LC3 puncta imaging; test concentration mostly 10 µM; actives 0.98% (n = 190,000);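 active = percentage of spot-positive cells more than 3 SD above its plate mean, without a fluorescence outlier flag or 80% toxicity; inconclusive = no clear call, values can overlap the other calls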;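 note: spot-positive cell cutoff set from DMSO-treated cells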
MT stabilizer = stabilizes microtubules in HeLa cells; AID 2205; HeLa tubulin immunostaining HCS, 24 h; share of cells brighter than vehicle mean+2SD; actives 0.83% (n = 200,000); % tubulin-high responders, % at 10 µM;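 active = plate Z-score above 3 for both tubulin-high and condensed-nucleus cell shares, with cell loss under 80%, at 10 µM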;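 note: anti alpha tubulin signal scored within the nucleus-defined area of each cell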
* marks the source's active call; other numbers are inactive results; i = inactive; ? = inconclusive; / = not tested or not shown; + = active, no number.

SMILES	b-catenin transl	Insulin prom up	Autophagy HCS	MT stabilizer
Cc1cccc(/C=N/NC(=O)c2cc3c(s2)-c2ccccc2CC3)c1	0	0.38	i	34*
Cc1nn(-c2ccc(F)cc2)c(C)c1NS(=O)(=O)c1ccc2ccccc2c1	-1	-0.6	i	26*
C=CCc1cccc(CNc2ccc(Br)cc2)c1O	-1	-0.32	i	1
COCc1cc(C)nc(Nc2ccccc2C)c1C#N	-3	3.3*	i	3
O=C(/C(=N/N=C/c1ccc(O)c(O)c1)c1ccccc1)c1ccccc1	-2	-0.27	i	4
C=CCN(C(=O)c1ccccc1)c1ccc(OC)cc1	17	0.29	i	43*
CCN(CC)C(=O)c1ccc2c(c1[N+](=O)[O-])C(=O)c1ccccc1C2=O	2	0.49	i	4
COc1ccc(N2CCN(C(=O)Cn3cnc4c(cnn4-c4ccccc4)c3=O)CC2)cc1	-1	-0.98	i	2
COc1cc2cc(C)c3nnc(SCC(=O)Nc4cc(C)on4)n3c2cc1OC	1	6*	i	1
CCOC(=O)/C(=C/C=C1\Sc2cc(OCC)c(OCC)cc2N1CC)C(C)=O	/	16*	+	54
COc1ccccc1N/C=C/c1onc(C)c1[N+](=O)[O-]	5	/	+	2
c1ccc(-c2csc(-n3cnnn3)n2)cc1	1	3.1*	i	2
O=[N+]([O-])c1ccc(N/N=C\c2ccccc2OCc2ccccc2)cc1	-4	2.4	+	5
COCCn1c(=O)[nH]c(=O)c2c(C(F)(F)F)cc(-c3cccs3)nc21	-1	/	i	2
Cc1c2ccccc2nc2c(F)c(NC(C)C)c(F)c(F)c12	10	/	+	12
CCOC(=O)C(C)Oc1cccc2c(=O)n(CC(=O)NCc3ccc4c(c3)OCO4)ccc12 (stereo not drawn)	73*	0.08	i	16*
COc1ccc(-c2cc(C(=O)N3CCN(c4ccccn4)CC3)c3ccccc3n2)cc1	0	-0.86	i	29*
C/C(CCC12CC3CC(CC(C3)C1)C2)=N\NC(N)=S	/	/	+	0
N#Cc1sc2nc(-c3cccs3)cc(-c3ccc(Cl)cc3)c2c1N	1	-0.14	+	14
Cc1ccc(-c2ccc(=O)n(CC(=O)NCc3ccc(F)cc3)n2)cc1	-2	/	i	3
O=c1oc2ccccc2c(Nc2cc3ccccc3cc2O)c1[N+](=O)[O-]	23	/	i	17*
O=[N+]([O-])c1ccc(N/N=C/c2cccc(O)c2O)c(S(=O)(=O)N2CCOCC2)c1	2	-1.5	+	5
C/C(CC1CC(C)OC1=O)=N\NC(N)=S (stereo not drawn)	-1	1.2	i	4
COC(=O)c1ccccc1NC(=O)COC(=O)CSc1nnc(N)s1	1	0.21	i	2
Cc1ccc2c(c1)nnn2C1CCN(S(=O)(=O)c2ccc(C(=O)N(C)C)cc2)CC1	0	/	i	1
SMILES	b-catenin transl	Insulin prom up	Autophagy HCS	MT stabilizer
COc1ccc(OC)c(C2C3CN(C(C)C)CC=C3C(C#N)=C(N)C2(C#N)C#N)c1 (stereo not drawn)	6	17*	+	3
Cc1c(C(=O)O)[nH]c2c1C(=O)CC(c1ccccc1)C2 (stereo not drawn)	0	1.4	i	3
COc1ccccc1NC(=O)/C=C1\NC(=O)CS1	-2	-0.08	i	2
CCCCn1c(=NC(=O)c2ccco2)c(C(=O)OCC)cc2c(=O)n3cccc(C)c3nc21	-1	/	/	/
C/C(Cc1ccccc1)=N\NC(=O)CNC(=O)COc1ccccc1	-1	-0.31	/	/
COc1ccc(C2CC(=O)c3cnn(-c4nc(C)cc(C)n4)c3C2)cc1 (stereo not drawn)	9	/	i	40*
Cc1onc(-c2ccccc2)c1C(=O)Nc1sc2c(c1C#N)CCC(C)C2 (stereo not drawn)	0	-0.31	i	27*
O=C(NCCN1CCCC1)C1(S(=O)(=O)c2ccc(Cl)cc2)CC1	-2	3.1*	i	3
O=C(/C=C/c1ccco1)OCC1CCCN2CCCCC12 (stereo not drawn)	0	/	i	1
O=C(NCCCN1CCCCC1)C1(S(=O)(=O)c2ccc(Cl)cc2)CC1	-2	/	/	5
CC(=O)c1sc2nc(CSc3nnnn3-c3ccccc3)[nH]c(=O)c2c1C	1	0.26	i	2
Cc1cc(C(=O)NCCN2CCN(c3cccc(Cl)c3)CC2)n(-c2ccccc2)n1	59*	1.8	i	14
CC(C)C(=O)N1CCN(c2ccc(NC(=O)c3ccc([N+](=O)[O-])o3)cc2)CC1	7	0.46	+	11
Cc1cc(C(=O)OCC(=O)NCc2cccs2)c2ccccc2n1	7	0.45	i	4
Cc1ccccc1C(=O)N1CCC(C(=O)Nc2ccc3c(c2)OCCO3)CC1	-5	0.71	i	4
COc1cc(NC(C)C(=O)N2CC(C)OC(C)C2)cc(OC)c1 (stereo not drawn)	-1	-0.67	i	2
CCc1sc(C(=O)NCCc2ccc(S(N)(=O)=O)cc2)cc1Br	1	-0.4	i	4
CCCC1=C(C(=O)OCC)C(c2cc(Cl)cc(OC)c2OCc2ccccc2)NC(=O)N1 (stereo not drawn)	/	/	i	3
COc1ccc(C(=S)N2CCN(c3cccc(Cl)c3)CC2)c(OC)c1	107*	-0.53	i	18*
CC(/C=N/NC(=O)c1cc(-c2ccc(Cl)cc2)nc2ccccc12)=C\c1ccco1	235*	/	i	14
CC1=CC(C)(C)N=C(Nc2ccc(C)cc2)S1	0	0.53	i	3
N=C1C(c2nc3ccccc3s2)=C(O)CN1Cc1ccco1	-2	0.55	+	3
CCCOc1c(OC)cccc1C1CC(=O)Nc2cc3c(cc21)OCCO3 (stereo not drawn)	/	/	i	51*
Cc1cc(-c2nnc(SCC(=O)c3ccc(F)cc3)o2)no1	1	0.04	i	3
CCn1c(SCC(=O)Nc2cc(C)on2)nc2sc3c(c2c1=O)CCCC3	-2	0.32	+	3
SMILES	b-catenin transl	Insulin prom up	Autophagy HCS	MT stabilizer
CC(=O)c1c(C)[nH]c(C(=O)N2CCN(c3ccc(F)cc3)CC2)c1C	/	-0.57	i	4
COc1cccc2c(=O)n(CC(=O)Nc3cccc(F)c3)ccc12	/	3.4*	i	9
CN(CCCC[C@H](CNCc1ccc(-c2ccccc2)cc1)N1C[C@H](c2ccccc2)N(CCc2ccc(Cl)c(Cl)c2)C(=O)C1=O)Cc1ccc(-c2ccccc2)cc1	0	0.6	/	/
CCc1ccc(-c2cc(C(F)(F)F)n3nc(C(=O)Nc4cnn(Cc5ccccc5C)c4)cc3n2)s1	/	/	?	i
O=C(Nc1nccs1)c1ccc(COc2ccccc2Cl)o1	-3	/	i	6
COc1ccc(-c2cc(-c3ccccc3)c(C#N)c(S(C)(=O)=O)n2)cc1	/	/	i	5
COC(=O)c1cn(C(=O)c2ccc(C)cc2C)c2ccccc12	-2	0.71	i	15*
Cc1cccc(Nc2nc(-c3c(C)nc4ccccn34)cs2)c1	38	-1.1	i	21*
CCOC(=O)COc1cccc2c(=O)n(CC(=O)NCc3ccccc3)ccc12	56*	0.13	/	/
